Experiments:
[1] = Caco-2 cell permeability assay; details: human
[2] = system: A431 human tumor xenografts; experiment: A431 human tumor xenograft study in nude mice; assay type: in vivo; details: A431 xenograft tumor tissue protein, Western blot
How it was run: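 Athymic BALB/c nude mice, 4–6 weeks old, were implanted s.c. at one site with 1.5 × 10^7 A431 cells under anaesthesia. At 100–200 mm3, mice were randomised into four groups. Saline vehicle (0.1 mL/10 g) or test compound at 10 or 40 mg/kg was given i.g. daily for 27 days. Caliper tumour size and body weight were recorded every 2 days. Excised tumours were weighed, RIPA-extracted and Western blotted; mean ± SD, n = 3.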

[3] = Metabolic stability in rat liver microsomes; assay type: in vitro ADME; details: pH 7.4
How it was run: (§1)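 Liver microsomes were incubated in PBS pH 7.4 at 37 °C with test compound at 1 μmol/L final (1.5 μmol/L in the microsome pre-mix, 0.75 mg/mL microsomes). The reaction was started with NADPH (6 mmol/L stock). Samples at 0, 5, 15, 30 and 45 min were quenched with acetonitrile containing internal standard, vortexed, centrifuged and analysed by LC–MS/MS. Results were expressed as % parent remaining, giving t1/2.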

[4] = Metabolic stability in mouse liver microsomes; assay type: in vitro ADME; details: pH 7.4
How it was run: as §1

[5] = Metabolic stability in dog liver microsomes; assay type: in vitro ADME; details: pH 7.4
How it was run: as §1

[6] = Metabolic stability in monkey liver microsomes; assay type: in vitro ADME; details: pH 7.4
How it was run: as §1

[7] = Pharmacokinetic study in rats; assay type: in vivo; details: Sprague-Dawley, rat, plasma; for AUC: mean ± SD, n = 3

Papp A→B at 90 min, 10 μmol/L [1] [nm/s]	Papp B→A at 90 min, 10 μmol/L [1] [nm/s]	efflux ratio at 90 min, 10 μmol/L [1]	half-life at 1 μmol/L [3] [min]	half-life at 1 μmol/L [4] [min]	half-life at 1 μmol/L [5] [min]	half-life at 1 μmol/L [6] [min]	MRT inf ([7]; iv, 10 mg/kg) [min]	AUC ([7]; iv, 10 mg/kg, AUCINF_plasma, i.v. 10 mg/kg) [µg·h/mL]	AUC ([7]; iv, 10 mg/kg, AUClast_plasma, i.v. 10 mg/kg) [µg·h/mL]	bioavailability ([7]; oral, 40 mg/kg) [%]	Cmax ([7]; po, 40 mg/kg) [µg/mL]	Tmax ([7]; po, 40 mg/kg) [min]	half-life ([7]; po, 40 mg/kg) [min]	AUC ([7]; po, 40 mg/kg, AUCINF_plasma, p.o. 40 mg/kg) [µg·h/mL]	AUC ([7]; po, 40 mg/kg, AUClast_plasma, p.o. 40 mg/kg) [µg·h/mL]	SMILES	p-EGFR and p-AKT in tumor extracts [2]
0.9 ± 0.3	221.8 ± 0.2	240	–	–	–	–	–	–	–	–	–	–	–	–	–	CC[C@H]1OC(=O)[C@H](C)[C@@H](O[C@H]2C[C@@](C)(OC)[C@@H](O)[C@H](C)O2)[C@H](C)[C@@H](O[C@@H]2O[C@H](C)C[C@H](N(C)C)[C@H]2O)[C@](C)(O)C[C@@H](C)C(=O)[C@H](C)[C@@H](O)[C@]1(C)O [Erythromycin]	–
83.7 ± 0.1	155.2 ± 0.2	–	21.2	8.38	34.5	4.66	272 ± 11.4	7.8 ± 1.46	7.72 ± 1.43	66.5 ± 22.8	1.48 ± 0.395	260 ± 173	231 ± 21	20.8	20.5	COc1cc2ncnc(Nc3ccc(F)c(Cl)c3)c2cc1OCCCN1CCOCC1 [Gefitinib]	clearly inhibited
400.4 ± 0.5	309.2 ± 0.3	0.77	–	–	–	–	–	–	–	–	–	–	–	–	–	COCCc1ccc(OCC(O)CNC(C)C)cc1 (stereo not shown) [Metoprolol]	–
